# Source: PubChem
# OXTR agonist = activates the human oxytocin receptor. CHO-OTR cells, Fluo-8 calcium fluorescence; normalized: DMSO 0%, oxytocin 100%. activation, % at 3 µM. 320,000 compounds, 0.32% hits;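 active = activation above the mean of all tested compounds plus 3 SD, cutoff set per screening run, cut at about 20% in these data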;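 also: peak over basal fluorescence ratio from a 100 s FLIPR kinetic read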
# Target sequence (P30559 whole entry, looked up): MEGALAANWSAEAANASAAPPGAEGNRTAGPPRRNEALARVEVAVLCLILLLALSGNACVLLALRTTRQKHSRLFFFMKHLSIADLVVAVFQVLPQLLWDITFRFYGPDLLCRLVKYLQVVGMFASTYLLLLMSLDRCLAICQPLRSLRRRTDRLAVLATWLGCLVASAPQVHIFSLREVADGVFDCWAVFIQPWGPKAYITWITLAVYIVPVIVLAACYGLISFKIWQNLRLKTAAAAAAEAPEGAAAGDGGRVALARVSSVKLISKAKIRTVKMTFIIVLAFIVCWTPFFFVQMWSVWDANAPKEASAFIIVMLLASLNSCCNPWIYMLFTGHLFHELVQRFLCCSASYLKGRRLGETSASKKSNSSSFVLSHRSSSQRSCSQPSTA
# CHO parental Ca = signal in parental CHO cells, OX1R antagonist counter-screen | parental CHO-K1, ATP-induced calcium, Fluo-8 fluorescence | inhibition, % at 5.6 µM | 330,000 compounds, 0.63% hits | AID 463079;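 active = inhibition above that plate's mean sample inhibition plus 3 SD, cut at about 26% in these data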;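 also: 0% = ATP-challenged DMSO wells and 100% = DMSO wells without ATP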
#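 test system = CHO parental line | reagent = ATP stimulus | measured by = intracellular calcium via Fluo-8 no-wash fluorescent dye | control set = ATP and no-ATP DMSO wells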
# V1R ag counter = counter-screen for oxytocin receptor agonists: human V1a receptor agonists | P37288 | activation, % at 3 µM | 320,000 compounds, 0.25% hits | CHO-V1R cells, Fluo-8 calcium fluorescence, agonist mode; 0% DMSO, 100% 3 nM vasopressin;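 active = activation above the mean activation of all tested compounds plus 3 SD, per screening run, cut at about 20% in these data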;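 also: signal is peak over basal fluorescence ratio across a 100 second FLIPR read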
# OX1R antag-1 = OX1R (human) antagonism | O43613 | 330,000 compounds, 1.8% hits | inhibition, % at 6.6 µM | OX1R-expressing cells, FRET antagonist read-out; in the data active = inhibition mostly above about 38%, no sharp cut-off; inactive = mostly below about 40%;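 also: 0% = agonist challenge alone and 100% = reference antagonist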
# OXTR potentiate = potentiates the human oxytocin receptor response; P30559; CHO-OTR cells, Fluo-8 calcium fluorescence, potentiator mode; 0% = oxytocin EC15, 100% = EC100; activation, % at 3 µM; 320,000 compounds, 0.061% hits; AID 2445;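 active = activation above that plate's cutoff, the mean activation of tested compounds plus 3 SD, cut at about 6.6% in these data, passing the limit was not always enough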;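 also: 100% uses oxytocin at 75 nM as the full agonist control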
#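 Measured by – Fluo-8 calcium dye fluorescence · Test system – human OTR in CHO cells · Dosing – one concentration, 3.0 µM compound · Controls – EC15 oxytocin alone as 0%, 75 nM oxytocin as 100% · Evaluation – normalized max/min fluorescence ratio, % activation · Timing – 6 min pre-incubation, 100 s read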
# OX1R antag-2 = human HCRTR1 antagonism; O43613; CHO/OX1R cells, Fluo-8 calcium fluorescence, orexin A; inhibition, % at 5 µM; 330,000 compounds, 0.43% hits; AID 434989;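 active = inhibition above its plate's threshold, mean inhibition of all tested compounds on the plate plus 3 SD, cut at about 37% in these data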;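 also: 0% = orexin A challenge wells and 100% = SB-334867-A antagonist wells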
# * marks the source's active call; other numbers are inactive results. Most compounds without a hit are left out; they make up all but 2.7% or so of the library.
SMILES,OXTR agonist,CHO parental Ca,V1R ag counter,OX1R antag-1,OXTR potentiate,OX1R antag-2
CCCCN(C(=O)CCC(=O)Nc1cc(C)on1)C(C(=O)NC1CCCC1)c1ccccc1OCC (stereo unspecified),-1.8,-21.2,1.5,75.9*,-10.2,4.7
O=C(CSc1nnc2scc(-c3ccccc3)n12)Nc1nsc(-c2ccc(Cl)cc2)n1,-1.3,-13.1,-0.7,19.0,-7.7,-27.6
COc1ccc(Nc2sc(C(=O)Nc3cccc(Cl)c3)c(N)c2C(=O)Nc2ccccc2OC)cc1,5.2,47.5*,9.4,-0.1,-4.8,50.7*
CC(=O)Nc1ccc(S(=O)(=O)NCC(=O)OCC(=O)c2cc(C)n(-c3ccc4c(c3)OCO4)c2C)cc1,-1.9,-12.4,-0.3,5.4,-0.6,-21.8
O=C(CSc1nc(O)cc(=O)n1C1CCCC1)Nc1cccc(Cl)c1Cl,0.8,-5.0,-0.3,8.9,-8.1,3.4
O=C(O)c1cccc(-c2ccc(/C=N/Nc3ccc([N+](=O)[O-])cc3)o2)c1,26.4*,32.7*,33.5*,12.1,-9.3,53.6*
Cc1c(C(C)(C)O)[nH]c2cc(C(F)(F)F)ccc12,0.6,-8.4,5.4,26.2,-4.6,-7.6
O=C(Cn1cnc2c(OCc3ccccc3)ncnc21)NCCCc1ccccc1,2.1,-9.1,1.4,-5.0,3.3,-12.4
O=C1C=CC(=O)N1c1cccc(-c2ccccc2)c1,3.8,26.9,-0.8,24.0,-14.9,44.8*
CCCCSc1cnn(-c2ccccc2)c(=O)c1SCCCC,-1.1,29.6*,0.1,2.0,-2.3,-25.0
CC(C)(C)c1ccc(C(=O)Cn2cnnc2C#N)cc1,0.1,-12.8,0.3,15.2,-5.7,-13.1
O=c1cc(-c2c(F)c(F)c(F)c(F)c2F)oc2ccccc12,-2.4,-1.1,-0.2,42.5,-6.0,15.3
CC(C)(C)c1ccc(C(=O)Nc2cccc([N+](=O)[O-])c2)cc1,-1.4,-3.2,1.2,33.1,-7.7,-3.0
Cc1ccc(NC(=O)c2nc(S(=O)(=O)Cc3ccccc3)ncc2Cl)cc1,-1.8,38.9*,-0.6,11.5,-8.1,37.6
CCOC(=O)/C=C/C(=O)Nc1ccc(Oc2ccccc2)cc1,11.1,43.6*,8.2,9.6,-8.4,32.6
CCCc1cc(=O)[nH]c(Nc2ccc(Cl)cc2)n1,1.9,79.0*,3.2,23.2,-8.5,21.6
O=[N+]([O-])c1cc(Cl)cc(/C=N/NC(=S)Nc2ccc(S(=O)(=O)N3CCOCC3)cc2)c1O,-0.7,-2.8,0.0,74.9*,-8.4,-11.7
Cc1sc2ncnc(N3CCC(C(=O)N(CC(C)C)c4nc5ccccc5s4)CC3)c2c1C,-0.9,-13.2,-0.6,20.5,-4.9,-34.0
O=C(NCCc1ccc(F)cc1)C(=O)NCC1CCCN1S(=O)(=O)c1ccccc1 (stereo unspecified),-1.8,-24.4,0.1,57.6*,-10.8,3.9
Cc1ccn2c(=O)nc(SCC(=O)Nc3ccc4c(c3)OCCO4)nc2c1,-0.3,-9.6,-0.4,4.4,-0.1,-5.5
COc1ccc(C(=O)NCC(=O)OCC(=O)c2c(C)[nH]c3ccccc23)cc1OC,0.1,-11.6,2.3,1.9,-4.5,-9.4
NS(=O)(=O)c1ccc(CCn2c(=S)[nH]c3ccc(F)cc3c2=O)cc1,1.1,-8.3,3.7,1.4,-17.4,-8.0
COc1ccc(CCC(=O)Nc2nc3ccccc3[nH]2)cc1,5.6,70.3*,5.7,-0.8,5.7,20.6
O=C(Nc1cc([N+](=O)[O-])ccc1C(=O)NCCN1CCOCC1)c1ccccc1,0.9,-10.4,3.2,75.4*,-12.4,-5.5
Cc1ccc2nc(N3C(=O)C(O)=C(C(=O)c4ccc(C)o4)C3c3ccc(O)cc3)sc2c1 (stereo unspecified),1.5,-8.8,1.9,-3.1,5.8,-4.1
SMILES,OXTR agonist,CHO parental Ca,V1R ag counter,OX1R antag-1,OXTR potentiate,OX1R antag-2
C=CCNc1nc(N2CCOCC2)c(C#N)c2c1CN(C)CC2,0.3,-8.0,1.3,27.9,-3.4,-21.1
O=C(NCCCn1ccnc1)c1ccncc1,-0.6,8.8,0.1,5.3,-3.4,-0.6
O=C(Nc1ccc(Cl)cc1)Nc1ccccc1NS(=O)(=O)c1cccs1,12.5,-7.4,12.7,60.4*,-16.5,-25.5
N#Cc1c(-c2ccco2)cc(-c2ccccn2)nc1N,-1.4,-15.3,-0.1,73.5*,-13.2,4.1
CC(=O)c1cccc(N=c2scc(-c3ccc(S(=O)(=O)N4CCOCC4)cc3)n2CCO)c1,13.0,12.2,11.7,27.9,-10.6,25.2
CNS(=O)(=O)c1cc(-c2nnc(Nc3ccc(CC(N)=O)cc3)c3ccccc23)ccc1C,-0.7,-10.3,1.1,11.7,0.7,-16.1
C=CCN1C(=O)c2ccc(C(=O)N(C)CC(=O)Nc3c(C)cccc3C)cc2C1=O,0.4,-7.0,0.6,25.1,-11.5,-19.0
COc1cc(/C=C2/SC(=O)NC2=O)ccc1Oc1ccc([N+](=O)[O-])cc1[N+](=O)[O-],0.9,-1.2,2.4,47.3*,-6.4,-14.0
O=C(COC(=O)c1cc([N+](=O)[O-])ccc1N1CCOCC1)NC1CCCCC1,-1.0,-19.8,-1.2,52.8*,-4.8,-28.1
CCOC(=O)C1CCCN(S(=O)(=O)c2cc(C(=O)OC)n(C)c2)C1 (stereo unspecified),6.9,26.2*,10.1,4.3,-5.6,-1.9
O=C1/C(=C/c2ccccc2Cl)SC(=S)N1CCCC(=O)N(CCO)c1ccccc1,-0.9,-18.2,2.0,9.2,-7.5,-31.2
Cc1c(C(=O)NC2CCN(Cc3ccccc3)C2)oc2c(Cl)cccc12 (stereo unspecified),-1.8,-35.7,-0.4,14.9,-16.0,-30.4
Cc1ccc(C)c(S(=O)(=O)N2CCCC2CNC(=O)C(=O)NCCc2ccccc2)c1 (stereo unspecified),-2.1,-22.2,-0.6,38.1*,-11.4,-2.8
CCOC(=O)CNS(=O)(=O)c1cc(-c2nnc(Nc3ccc4c(c3)OCO4)c3ccccc23)ccc1C,-2.0,56.7*,-1.5,24.5,0.9,70.8*
O=C(N/N=C/c1cc([N+](=O)[O-])ccc1Cl)c1cnccn1,-1.5,-10.9,0.2,71.5*,-0.8,-15.3
COc1cc(/C=C/C(=O)OCC(=O)Nc2oc(C)c3c(C)n[nH]c(=O)c23)ccc1OC(F)F,-2.4,-11.3,-1.2,18.5,-4.6,-29.1
CCN1C(=O)[C@H]2[C@@H](c3ccc(-c4ccccc4)cc3)N3CCCC[C@@]3(C(=O)OC)[C@H]2C1=O,0.1,-14.6,1.9,12.2,4.8,-25.5
O=c1c(-c2c(O)cc(O)c3c2O[C@H](c2ccc(O)cc2)CC3)c(-c2ccc(O)cc2)oc2cc(O)cc(O)c12,0.6,4.4,2.0,13.1,-1.2,20.9
CSCCC(NC(=O)c1ccc([N+](=O)[O-])cc1Cl)C(=O)OCC(=O)NC1CCCC(C)C1C (stereo unspecified),-1.3,-22.2,0.7,17.2,-14.6,-9.8
Cc1sc2ncnc(N3CCC(C(=O)Nc4ccc(OC(F)F)c(Cl)c4)CC3)c2c1C,0.5,-7.8,0.5,29.5*,-9.5,17.3
Fc1ccc(Nc2nnc(C(F)(F)F)s2)cc1Cl,9.7,40.1*,8.5,55.8*,-17.9,22.5
CCOC(=O)c1sc(N)c(C#N)c1CSc1nc2ccc(OCC)cc2[nH]1,-2.5,-18.4,-0.6,47.0*,-6.9,-20.6
